Measured values taken from ChEMBL document CHEMBL1158511, “Tricyclic dihydroquinazolinones as novel 5-HT2C selective and orally efficacious anti-obesity agents” (Bioorg Med Chem Lett, 2010).

Legend:
[1] = target: T1, 5-hydroxytryptamine receptor 2B (Homo sapiens, UniProt P41595); assay: Agonist activity at human recombinant 5HT2B receptor expressed in HEK293E cells by FLIPR assay; assay type: functional, cell-based
Method in brief: (§1)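 Calcium mobilization measured by FLIPR in HEK293E cells expressing human 5-HT2A, 5-HT2B or 5-HT2C receptor. Values are means of ≥2 independent 12-point dose-response curves (n ≥4 where SD is given). mCPP is the positive control.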

[2] = target: T2, 5-hydroxytryptamine receptor 2A (Homo sapiens, UniProt P28223); assay: Displacement of [125I]DOI from human recombinant 5HT2A receptor expressed in HEK293E cells; assay type: cell-based
T2 sequence (P28223 whole entry): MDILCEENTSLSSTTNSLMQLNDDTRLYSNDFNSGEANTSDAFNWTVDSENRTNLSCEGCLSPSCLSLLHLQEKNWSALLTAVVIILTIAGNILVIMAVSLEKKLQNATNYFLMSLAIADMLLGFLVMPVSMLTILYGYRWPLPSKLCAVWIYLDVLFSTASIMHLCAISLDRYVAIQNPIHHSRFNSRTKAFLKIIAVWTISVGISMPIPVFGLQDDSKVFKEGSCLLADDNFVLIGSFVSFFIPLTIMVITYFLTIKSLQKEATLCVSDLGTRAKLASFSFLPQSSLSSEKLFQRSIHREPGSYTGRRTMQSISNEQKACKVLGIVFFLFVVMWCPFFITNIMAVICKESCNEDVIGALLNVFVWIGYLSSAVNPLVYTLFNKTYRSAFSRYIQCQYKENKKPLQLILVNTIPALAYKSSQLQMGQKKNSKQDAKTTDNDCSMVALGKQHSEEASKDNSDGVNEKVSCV
Method in brief: (§2)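 Radioligand binding with [125I]DOI at the human 5-HT2C or 5-HT2A receptor. Ki is the mean of ≥2 independent 12-point dose-response curves (n ≥4 where SD is given).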

[3] = target: T2, 5-hydroxytryptamine receptor 2A; assay: Agonist activity at human recombinant 5HT2A receptor expressed in HEK293E cells by FLIPR assay; assay type: functional, cell-based; method in brief: as §1
[4] = Half life in Sprague-Dawley rat at 1 mg/kg, iv; assay type: ADME, organism-based; design: dose 1 mg/kg, route intravenous; details: in vivo
Method in brief: (§3)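 Male Sprague–Dawley rats were dosed at 1 mpk iv and po. Values are means of 3 animals per route.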

[5] = Half life in Sprague-Dawley rat at 1 mg/kg, po; assay type: ADME, organism-based; design: dose 1 mg/kg, route oral; details: in vivo; method in brief: as §3
[6] = Clearance in Sprague-Dawley rat at 1 mg/kg, iv; assay type: ADME, organism-based; design: dose 1 mg/kg, route intravenous; details: in vivo; method in brief: as §3
[7] = Volume of distribution at steady state in Sprague-Dawley rat at 1 mg/kg, iv; assay type: ADME, organism-based; design: dose 1 mg/kg, route intravenous; details: in vivo, read-out: Vdss; method in brief: as §3
[8] = Tmax in Sprague-Dawley rat at 1 mg/kg, po; assay type: ADME, organism-based; design: dose 1 mg/kg, route oral; details: in vivo
Method in brief: (§4)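 Male Sprague–Dawley rats were dosed po only at 1 or 10 mpk. Values are means of 2 animals. AUC was collected over 4 h. Plasma and total brain levels were taken at 4 h post dose.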

[9] = Cmax in Sprague-Dawley rat at 1 mg/kg, po; assay type: ADME, organism-based; design: dose 1 mg/kg, route oral; details: in vivo; method in brief: as §4
[10] = AUC (0 to infinity) in Sprague-Dawley rat at 1 mg/kg, iv; assay type: ADME, organism-based; design: time infinity, dose 1 mg/kg, route intravenous; details: plasma; method in brief: as §3
[11] = AUC (0 to infinity) in Sprague-Dawley rat at 1 mg/kg, po; assay type: ADME, organism-based; design: time infinity, dose 1 mg/kg, route oral; details: plasma; method in brief: as §3
[12] = Oral bioavailability in Sprague-Dawley rat at 1 mg/kg; assay type: ADME, organism-based; details: in vivo; method in brief: as §3
[13] = Tmax in Sprague-Dawley rat at 10 mg/kg, po; assay type: ADME, organism-based; design: dose 10 mg/kg, route oral; details: in vivo; method in brief: as §4
[14] = Cmax in Sprague-Dawley rat at 10 mg/kg, po; assay type: ADME, organism-based; design: dose 10 mg/kg, route oral; details: in vivo; method in brief: as §4
[15] = AUC in Sprague-Dawley rat at 1 mg/kg, po after 4 hrs; assay type: ADME, organism-based; design: time < 4 hr, dose 1 mg/kg, route oral; details: plasma; method in brief: as §4
[16] = AUC in Sprague-Dawley rat at 10 mg/kg, po after 4 hrs; assay type: ADME, organism-based; design: time < 4 hr, dose 10 mg/kg, route oral; details: plasma; method in brief: as §4
[17] = Plasma concentration in Sprague-Dawley rat at 1 mg/kg, po after 4 hrs; assay type: ADME, organism-based; design: dose 1 mg/kg, route oral; method in brief: as §4
[18] = Plasma concentration in Sprague-Dawley rat at 10 mg/kg, po after 4 hrs; assay type: ADME, organism-based; design: dose 10 mg/kg, route oral; method in brief: as §4
Brain [19] = assay: Drug level in Sprague-Dawley rat brain at 1 mg/kg, po after 4 hrs; assay type: ADME, organism-based; design: dose 1 mg/kg, route oral; details: in vivo; method in brief: as §4
Brain [20] = assay: Drug level in Sprague-Dawley rat brain at 10 mg/kg, po after 4 hrs; assay type: ADME, organism-based; design: dose 10 mg/kg, route oral; details: in vivo; method in brief: as §4
Rattus norvegicus [21] = assay: Antiobesity activity in Sprague-Dawley rat assessed as reduction of food intake at 10 mg/kg, po after 20 hrs; assay type: functional; design: scale not given: the % may be the effect or the level left
Rattus norvegicus [22] = assay: Antiobesity activity in Sprague-Dawley rat assessed as reduction of body weight at 30 mg/kg, po after 4 days; assay type: functional; design: scale not given: the % may be the effect or the level left
Method in brief: (§5)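 Male Sprague–Dawley rats, about 240 g (n = 8), were dosed orally once daily for 4 days with compound or vehicle (14% propylene glycol, 1% tween, 85% water, v/v/v). Body weight, food and water intake were measured daily and compared with vehicle.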

Rattus norvegicus [23] = assay: Antiobesity activity in Sprague-Dawley rat assessed as reduction of caloric intake at 30 mg/kg, po after 4 days; assay type: functional; design: scale not given: the % may be the effect or the level left; method in brief: as §5
Rattus norvegicus [24] = organism: Rattus norvegicus; assay: Toxicity in Sprague-Dawley rat; assay type: organism-based; details: in vivo
Cytochrome P450 2C19 = Cytochrome P450 2C19 (Homo sapiens, UniProt P33261); assay: Inhibition of CYP2C19; assay type: ADME
Chain of Cytochrome P450 2C19 (P33261 whole entry): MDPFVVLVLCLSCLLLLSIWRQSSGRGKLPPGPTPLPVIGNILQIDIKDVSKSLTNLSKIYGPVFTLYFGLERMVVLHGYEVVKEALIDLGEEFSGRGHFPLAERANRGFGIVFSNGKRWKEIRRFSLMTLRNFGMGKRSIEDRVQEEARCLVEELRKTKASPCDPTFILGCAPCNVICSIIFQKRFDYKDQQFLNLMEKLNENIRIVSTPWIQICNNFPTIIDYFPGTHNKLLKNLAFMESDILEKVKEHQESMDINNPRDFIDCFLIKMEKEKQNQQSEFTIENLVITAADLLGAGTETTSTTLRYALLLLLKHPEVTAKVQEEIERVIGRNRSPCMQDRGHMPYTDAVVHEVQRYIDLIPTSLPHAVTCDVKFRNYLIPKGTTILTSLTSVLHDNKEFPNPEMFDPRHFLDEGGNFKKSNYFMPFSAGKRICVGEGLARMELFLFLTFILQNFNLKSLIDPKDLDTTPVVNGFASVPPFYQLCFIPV

Cytochrome P450 2D6 = Cytochrome P450 2D6 (Homo sapiens, UniProt P10635); assay: Inhibition of CYP2D6; assay type: ADME
Chain of Cytochrome P450 2D6 (P10635 whole entry): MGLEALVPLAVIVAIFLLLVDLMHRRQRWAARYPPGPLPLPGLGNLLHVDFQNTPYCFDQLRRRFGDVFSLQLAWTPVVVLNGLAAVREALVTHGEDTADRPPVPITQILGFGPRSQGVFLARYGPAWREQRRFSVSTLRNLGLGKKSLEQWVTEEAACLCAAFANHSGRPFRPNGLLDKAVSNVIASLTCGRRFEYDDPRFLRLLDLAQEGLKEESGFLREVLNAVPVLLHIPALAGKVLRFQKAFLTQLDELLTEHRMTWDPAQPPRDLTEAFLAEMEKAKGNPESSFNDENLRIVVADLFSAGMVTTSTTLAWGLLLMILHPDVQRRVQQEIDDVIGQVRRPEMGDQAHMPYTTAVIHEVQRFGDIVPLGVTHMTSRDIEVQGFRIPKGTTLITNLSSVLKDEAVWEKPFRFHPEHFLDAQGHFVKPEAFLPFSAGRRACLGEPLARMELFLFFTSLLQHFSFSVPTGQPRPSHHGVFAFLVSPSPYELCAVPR

Cytochrome P450 3A4 = Cytochrome P450 3A4 (Homo sapiens, UniProt P08684); assay: Inhibition of CYP3A4; assay type: ADME
Chain of Cytochrome P450 3A4 (P08684 whole entry): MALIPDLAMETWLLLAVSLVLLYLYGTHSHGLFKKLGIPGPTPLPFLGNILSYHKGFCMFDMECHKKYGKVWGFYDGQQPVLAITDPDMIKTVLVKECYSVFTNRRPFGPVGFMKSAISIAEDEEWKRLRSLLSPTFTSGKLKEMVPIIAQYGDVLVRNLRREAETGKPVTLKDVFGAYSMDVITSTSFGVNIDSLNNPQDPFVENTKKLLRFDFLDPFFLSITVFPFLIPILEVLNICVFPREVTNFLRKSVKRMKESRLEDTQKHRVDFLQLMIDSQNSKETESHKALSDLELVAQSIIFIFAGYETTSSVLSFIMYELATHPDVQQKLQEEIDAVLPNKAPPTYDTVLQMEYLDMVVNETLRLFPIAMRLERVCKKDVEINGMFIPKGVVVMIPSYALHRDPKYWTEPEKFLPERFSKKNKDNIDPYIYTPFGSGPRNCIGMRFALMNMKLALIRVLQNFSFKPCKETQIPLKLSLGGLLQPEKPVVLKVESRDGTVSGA

CYP1A2 = target: T3, CYP1A2 (Homo sapiens, UniProt P05177); assay: Inhibition of CYP1A2 at 10 uM; assay type: ADME
T3 sequence (P05177 whole entry): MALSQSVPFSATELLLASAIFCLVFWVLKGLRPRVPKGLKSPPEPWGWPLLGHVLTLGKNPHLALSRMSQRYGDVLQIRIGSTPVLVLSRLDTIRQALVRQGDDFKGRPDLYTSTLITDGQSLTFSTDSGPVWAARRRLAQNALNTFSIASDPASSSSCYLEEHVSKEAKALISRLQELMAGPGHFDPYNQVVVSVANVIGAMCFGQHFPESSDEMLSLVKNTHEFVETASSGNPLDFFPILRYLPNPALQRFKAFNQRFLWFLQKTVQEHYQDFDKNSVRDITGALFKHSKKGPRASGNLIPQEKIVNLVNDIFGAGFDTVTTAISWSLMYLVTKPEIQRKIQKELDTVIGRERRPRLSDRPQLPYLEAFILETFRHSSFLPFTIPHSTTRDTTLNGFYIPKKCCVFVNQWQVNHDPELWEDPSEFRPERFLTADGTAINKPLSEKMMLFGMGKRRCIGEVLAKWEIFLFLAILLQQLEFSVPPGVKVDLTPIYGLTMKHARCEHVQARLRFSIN

CYP2C9 = CYP2C9 (Homo sapiens, UniProt P11712); assay: Inhibition of CYP2C9 at 10 uM; assay type: ADME
Chain of CYP2C9 (P11712 whole entry): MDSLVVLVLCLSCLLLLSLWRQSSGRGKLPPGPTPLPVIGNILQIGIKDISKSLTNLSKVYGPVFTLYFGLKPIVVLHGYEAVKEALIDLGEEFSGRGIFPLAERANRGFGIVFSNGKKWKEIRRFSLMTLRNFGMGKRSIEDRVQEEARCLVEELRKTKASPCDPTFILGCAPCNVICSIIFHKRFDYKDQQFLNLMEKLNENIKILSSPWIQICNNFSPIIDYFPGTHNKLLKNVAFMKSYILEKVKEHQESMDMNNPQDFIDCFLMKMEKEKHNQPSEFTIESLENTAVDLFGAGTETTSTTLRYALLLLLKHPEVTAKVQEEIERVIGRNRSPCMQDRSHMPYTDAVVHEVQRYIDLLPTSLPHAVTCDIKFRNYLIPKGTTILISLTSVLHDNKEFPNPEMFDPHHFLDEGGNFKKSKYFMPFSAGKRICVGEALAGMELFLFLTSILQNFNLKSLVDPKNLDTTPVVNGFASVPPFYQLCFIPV

CYP2C19 = CYP2C19 (Homo sapiens, UniProt P33261); assay: Inhibition of CYP2C19 at 10 uM; assay type: ADME
Chain of CYP2C19 (P33261 whole entry): as the sequence (P33261 whole entry) above

CYP2D6 = CYP2D6 (Homo sapiens, UniProt P10635); assay: Inhibition of CYP2D6 at 10 uM; assay type: ADME
Chain of CYP2D6 (P10635 whole entry): as the sequence (P10635 whole entry) above

CYP3A4 = CYP3A4 (Homo sapiens, UniProt P08684); assay: Inhibition of CYP3A4 at 10 uM; assay type: ADME
Chain of CYP3A4 (P08684 whole entry): as the sequence (P08684 whole entry) above

hERG = hERG (Homo sapiens, UniProt Q12809); assay: Inhibition of human ERG at 10 uM by patch clamp method
Chain of hERG (Q12809 whole entry): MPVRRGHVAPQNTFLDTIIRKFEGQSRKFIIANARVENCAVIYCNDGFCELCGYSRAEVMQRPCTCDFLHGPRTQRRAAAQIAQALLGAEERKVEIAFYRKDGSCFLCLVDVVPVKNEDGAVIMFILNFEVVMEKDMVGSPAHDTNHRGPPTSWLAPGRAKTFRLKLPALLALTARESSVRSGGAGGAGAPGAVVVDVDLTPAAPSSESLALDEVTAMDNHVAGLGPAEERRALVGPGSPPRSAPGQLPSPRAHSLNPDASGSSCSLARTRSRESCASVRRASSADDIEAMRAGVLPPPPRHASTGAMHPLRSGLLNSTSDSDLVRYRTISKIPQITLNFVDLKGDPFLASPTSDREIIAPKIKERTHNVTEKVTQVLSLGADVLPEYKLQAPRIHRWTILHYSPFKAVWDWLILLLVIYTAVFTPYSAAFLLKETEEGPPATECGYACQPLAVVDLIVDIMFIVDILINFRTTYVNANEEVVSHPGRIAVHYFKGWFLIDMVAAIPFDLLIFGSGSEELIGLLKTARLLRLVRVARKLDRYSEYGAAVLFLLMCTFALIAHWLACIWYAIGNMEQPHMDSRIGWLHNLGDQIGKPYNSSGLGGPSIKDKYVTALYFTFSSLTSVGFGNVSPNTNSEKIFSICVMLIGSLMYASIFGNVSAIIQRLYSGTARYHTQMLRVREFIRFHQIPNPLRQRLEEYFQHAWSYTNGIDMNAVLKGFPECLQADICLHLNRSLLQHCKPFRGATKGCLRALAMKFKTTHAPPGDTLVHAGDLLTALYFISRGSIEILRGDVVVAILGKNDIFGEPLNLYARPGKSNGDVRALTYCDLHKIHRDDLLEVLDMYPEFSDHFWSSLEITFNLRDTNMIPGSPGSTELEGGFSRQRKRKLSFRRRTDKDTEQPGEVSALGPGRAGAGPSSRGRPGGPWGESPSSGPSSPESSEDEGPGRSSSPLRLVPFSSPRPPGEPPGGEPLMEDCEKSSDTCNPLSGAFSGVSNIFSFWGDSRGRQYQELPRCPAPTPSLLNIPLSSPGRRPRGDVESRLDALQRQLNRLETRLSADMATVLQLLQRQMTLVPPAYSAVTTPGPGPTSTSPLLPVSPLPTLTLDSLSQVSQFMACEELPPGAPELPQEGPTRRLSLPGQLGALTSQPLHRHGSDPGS

Cytochrome P450 1A2 = target: T4, Cytochrome P450 1A2 (Homo sapiens, UniProt P05177); assay: Inhibition of CYP1A2; assay type: ADME
T4 sequence (P05177 whole entry): T3 sequence (P05177 whole entry)

Cytochrome P450 2C9 = Cytochrome P450 2C9 (Homo sapiens, UniProt P11712); assay: Inhibition of CYP2C9; assay type: ADME
[25] = target: T5, 5-hydroxytryptamine receptor 2C (Homo sapiens, UniProt P28335); assay: Displacement of [125I]DOI from human recombinant 5HT2C receptor expressed in HEK293E cells; assay type: cell-based; method in brief: as §2
T5 sequence (P28335 whole entry): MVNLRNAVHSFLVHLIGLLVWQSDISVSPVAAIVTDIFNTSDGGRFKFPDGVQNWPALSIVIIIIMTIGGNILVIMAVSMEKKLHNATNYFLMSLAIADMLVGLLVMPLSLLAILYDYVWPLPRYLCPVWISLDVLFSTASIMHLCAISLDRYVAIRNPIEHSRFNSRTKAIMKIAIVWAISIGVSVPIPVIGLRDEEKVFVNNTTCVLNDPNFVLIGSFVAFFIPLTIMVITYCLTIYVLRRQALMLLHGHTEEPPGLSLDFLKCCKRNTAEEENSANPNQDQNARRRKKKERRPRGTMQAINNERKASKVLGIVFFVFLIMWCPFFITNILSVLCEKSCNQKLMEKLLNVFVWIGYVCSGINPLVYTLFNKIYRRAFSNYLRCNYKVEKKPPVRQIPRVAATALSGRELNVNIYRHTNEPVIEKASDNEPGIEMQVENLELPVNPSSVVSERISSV

[26] = target: T5, 5-hydroxytryptamine receptor 2C; assay: Agonist activity at human recombinant 5HT2C receptor expressed in HEK293E cells by FLIPR assay; assay type: functional, cell-based; method in brief: as §1
[27] = target: T1, 5-hydroxytryptamine receptor 2B; assay: Displacement of [3H]LSD from human recombinant 5HT2B receptor expressed in HEK293E cells

T1 sequence (P41595 whole entry): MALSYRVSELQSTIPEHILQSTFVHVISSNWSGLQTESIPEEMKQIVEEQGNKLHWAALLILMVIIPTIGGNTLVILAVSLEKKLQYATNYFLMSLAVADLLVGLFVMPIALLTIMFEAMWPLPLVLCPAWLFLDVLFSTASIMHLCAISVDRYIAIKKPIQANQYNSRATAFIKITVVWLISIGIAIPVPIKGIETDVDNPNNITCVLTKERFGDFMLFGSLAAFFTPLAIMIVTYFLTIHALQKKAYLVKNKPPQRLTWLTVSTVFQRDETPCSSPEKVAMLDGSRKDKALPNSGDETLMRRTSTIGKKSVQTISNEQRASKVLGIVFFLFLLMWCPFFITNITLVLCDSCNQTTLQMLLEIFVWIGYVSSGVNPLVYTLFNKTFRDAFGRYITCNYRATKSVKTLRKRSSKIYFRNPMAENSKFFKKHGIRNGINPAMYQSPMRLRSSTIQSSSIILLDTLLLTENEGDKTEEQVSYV

In the case of Cc1cccc2c1C(=O)NC1CNCCN21 (single isomer, unassigned; (+)), the EC50 [1] is reported as greater than 10000 nM, the Ki [2] is reported as 229 nM and the EC50 [3] is reported as greater than 10000 nM. The half-life [4] was 54 min, the half-life [5] was 150 min and the clearance [6] was 27 mL/min/kg. It also gave a Vd [7] of 1.3 L/kg, a Tmax [8] of 60 min and a Cmax [9] of 293 nM. The AUC(0-inf) [10] was 2.34 µM·h, the AUC(0-inf) [11] was 1.15 µM·h and the bioavailability [12] was 49%. It also gave a Tmax [13] of 30 min, a Cmax [14] of 5380 nM and an AUC at 4 h [15] of 1.04 µM·h. It also gave an AUC at 4 h [16] of 1.24 µM·h, a concentration at 4 h [17] of 219 nM and a concentration at 4 h [18] of 2120 nM. For the same molecule, the Drug uptake (Brain [19]) was 326 nmol/kg, the Drug uptake (Brain [20]) was 3010 nmol/kg and the Activity (Rattus norvegicus [21]) was 22%. The Activity (Rattus norvegicus [22]) was 4.1%, the Activity (Rattus norvegicus [23]) was 16% and the Activity (Rattus norvegicus [24]) was “Non-toxic”. It also gave an IC50 (Cytochrome P450 2C19) greater than 40000 nM, an IC50 (Cytochrome P450 2D6) greater than 40000 nM and an IC50 (Cytochrome P450 3A4) greater than 40000 nM. For the same molecule, the inhibition at 10 µM (CYP1A2) was greater than 50%, the inhibition at 10 µM (CYP2C9) was greater than 50% and the inhibition at 10 µM (CYP2C19) was greater than 50%. The inhibition at 10 µM (CYP2D6) was greater than 50%, the inhibition at 10 µM (CYP3A4) was greater than 50% and the inhibition at 10 µM (hERG) was 37%. It also gave an IC50 (Cytochrome P450 1A2) greater than 40000 nM, an IC50 (Cytochrome P450 2C9) greater than 40000 nM and a Ki [25] of 89 nM. The EC50 [26] was 45 nM and the Ki [27] was 8.6 nM.
